The values below come from ChEMBL document CHEMBL4017537, “Discovery of a Potent and Specific M. tuberculosis Leucyl-tRNA Synthetase Inhibitor: (S)-3-(Aminomethyl)-4-chloro-7-(2-hydroxyethoxy)benzo[c][1,2]oxaborol-1(3H)-ol (GSK656)” (J Med Chem, 2017).

Data set [1] in a line: Clearance in C57BL/6 mouse at 28.5 mg/kg, iv administered as single dose measured up to 8 hrs by LC-MS/MS analysis. The settings on record: in vivo. The data set is classed as ADME, organism-based.
Data set [2] is described as follows: Half life in C57BL/6 mouse at 28.5 mg/kg, iv administered as single dose measured up to 8 hrs by LC-MS/MS analysis. The data set is classed as ADME, organism-based. The settings on record: in vivo.
Data set [3] can be described thus: AUC (0 to infinity) in C57BL/6 mouse at 28.5 mg/kg, iv administered as single dose measured up to 8 hrs by LC-MS/MS analysis. It is filed as ADME, organism-based. Also on record: dose 28.5 mg/kg, time infinity, route intravenous. The note with it: in vivo.
Data set [4] has as its system Mus musculus. As to the kind of experiment: Dose normalized AUC (0 to infinity) in C57BL/6 mouse at 28.5 mg/kg, iv administered as single dose measured up to 8 hrs by LC-MS/MS analysis. The data set is classed as ADME, organism-based. The note with it: in vivo.
A short description of data set [5]: Cmax in C57BL/6 mouse at 26.1 mg/kg administered as single dose via oral gavage measured up to 24 hrs by LC-MS/MS analysis. It is filed as ADME, organism-based. Also on record: dose 26.1 mg/kg, route oral. The settings on record: in vivo.
A short description of data set [6]: Tmax in C57BL/6 mouse at 26.1 mg/kg administered as single dose via oral gavage measured up to 24 hrs by LC-MS/MS analysis. The data set is classed as ADME, organism-based. The settings on record: in vivo.
Data set [7] in a line: AUC (0 to 24 hrs) in C57BL/6 mouse at 26.1 mg/kg administered as single dose via oral gavage by LC-MS/MS analysis. The settings on record: in vivo. The data set is classed as ADME, organism-based. Also on record: dose 26.1 mg/kg, time < 24 hr, route oral.
Data set [8] in a line: Oral bioavailability in C57BL/6 mouse at 26.1 mg/kg administered as single dose via gavage measured up to 24 hrs by LC-MS/MS analysis. It is filed as ADME, organism-based. The settings on record: in vivo.
The nature of data set [9]: Volume of distribution at steady state in CD-1 mouse at 30 mg/kg, iv after 24 hrs by LC-MS/MS analysis. It is filed as ADME, organism-based. The settings on record: in vivo, read-out: Vdss.
A short description of data set [10]: AUC (0 to infinity) in CD-1 mouse at 30 mg/kg, iv after 24 hrs by LC-MS/MS analysis. The data set is classed as ADME, organism-based. On the set-up: dose 30 mg/kg, route intravenous, time infinity. The note with it: in vivo.
Data set [11] relates to Mus musculus. In words: Dose normalized AUC (0 to infinity) in CD-1 mouse at 30 mg/kg, iv after 24 hrs by LC-MS/MS analysis. The data set is classed as ADME, organism-based. The note with it: in vivo.
Data set [12] can be described thus: Tmax in CD-1 mouse at 30 mg/kg administered via oral gavage after 24 hrs by LC-MS/MS analysis. It is filed as ADME, organism-based. The note with it: in vivo.
Data set [13] in a line: AUC (0 to 24 hrs) in CD-1 mouse at 30 mg/kg administered via oral gavage by LC-MS/MS analysis. The data set is classed as ADME, organism-based. On the set-up: dose 30 mg/kg, time < 24 hr, route oral. The settings on record: in vivo.
The nature of data set [14]: Oral bioavailability in CD-1 mouse at 30 mg/kg administered via gavage after 24 hrs by LC-MS/MS analysis. It is filed as ADME, organism-based. The settings on record: in vivo.
Data set [15] has as its system Mus musculus. As to the kind of experiment: Toxicity in mouse at 50 mg/kg, qd. The data set is classed as organism-based. The settings on record: in vivo.
Data set [16] concerns Mus musculus. In words: Toxicity in mouse at 150 mg/kg. The data set is classed as organism-based. The note with it: in vivo. In outline:
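Maximum single tolerated dose study: healthy mice each got one dose, and tolerability was judged across escalating dose levels.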

Data set [17] is described as follows: Volume of distribution at steady state in C57BL/6 mouse at 5.5 mg/kg, iv administered as single dose measured up to 24 hrs by LC-MS/MS analysis. The settings on record: in vivo, read-out: Vdss. The data set is classed as ADME, organism-based. In outline:
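C57BL/6 female mice (18−20 g) got one intravenous dose in saline. Whole blood (15 μL) was taken by lateral tail-vein puncture from each of 3 mice at 5, 15 and 30 min and at 1, 2, 4, 8 and 24 h postdose, and drug concentrations were measured in peripheral blood.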

Data set [18] is described as follows: Half life in C57BL/6 mouse at 5.5 mg/kg, iv administered as single dose measured up to 24 hrs by LC-MS/MS analysis. It is filed as ADME, organism-based. The note with it: in vivo.
Data set [19] in a line: AUC (0 to infinity) in C57BL/6 mouse at 5.5 mg/kg, iv administered as single dose measured up to 24 hrs by LC-MS/MS analysis. It is filed as ADME, organism-based. On the set-up: dose 5.5 mg/kg, time infinity, route intravenous. The note with it: in vivo.
Data set [20] has as its system Mus musculus. As to the kind of experiment: Dose normalized AUC (0 to infinity) in C57BL/6 mouse at 5.5 mg/kg, iv administered as single dose measured up to 24 hrs by LC-MS/MS analysis. It is filed as ADME, organism-based. The note with it: in vivo.
Data set [21] can be described thus: Clearance in C57BL/6 mouse at 5.5 mg/kg, iv administered as single dose measured up to 24 hrs by LC-MS/MS analysis. It is filed as ADME, organism-based. The note with it: in vivo.
Data set [22] in a line: Cmax in C57BL/6 mouse at 30 mg/kg administered as single dose via oral gavage measured up to 24 hrs by LC-MS/MS analysis. The data set is classed as ADME, organism-based. On the set-up: dose 30 mg/kg, route oral. The note with it: in vivo.
Data set [23] can be described thus: Tmax in C57BL/6 mouse at 30 mg/kg administered as single dose via oral gavage measured up to 24 hrs by LC-MS/MS analysis. It is filed as ADME, organism-based. The note with it: in vivo. In outline:
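C57BL/6 female mice (18−20 g) got one oral gavage dose of 30 mg/kg in 1% methylcellulose. Peripheral whole blood was sampled from 15 min to 24 h postdose, n = 3 mice per time point, and drug concentrations were measured in blood.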

Data set [24] has as its system Mus musculus. As to the kind of experiment: Dose normalized AUC (0 to 24 hrs) in C57BL/6 mouse at 30 mg/kg administered as single dose via oral gavage by LC-MS/MS analysis. The data set is classed as ADME, organism-based. The settings on record: in vivo.
Data set [25] can be described thus: Oral bioavailability in C57BL/6 mouse at 30 mg/kg administered as single dose via gavage measured up to 24 hrs by LC-MS/MS analysis. The data set is classed as ADME, organism-based. The settings on record: in vivo.
Data set [26] has as its system Mycobacterium tuberculosis. As to the kind of experiment: Antimicrobial activity against Mycobacterium tuberculosis H37Rv infected in C57BL/6J mouse assessed as bacterial load in lungs at 0.1 mg/kg qd administered for 8 consecutive weeks starting from 6 weeks post infection measured 24 hrs post last dose (reference value: 6.4 +/- 0.3 log10CFU). The data set is classed as functional. In outline:
(§1)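 C57BL/6J mice infected intratracheally with ~10² CFU M. tuberculosis H37Rv. Dosed QD, 7 days/week, for 8 weeks starting 6 weeks post-infection; killed ≥24 h after last dose. Lung homogenates plated on 7H11/10% OADC for 21 days at 37 °C. n = 3 per dose group, 7 for controls; mean (SD); ANOVA with Dunnett's test versus 14-week untreated.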

Data set [27] has as its system Mycobacterium tuberculosis. In words: Antimicrobial activity against Mycobacterium tuberculosis H37Rv infected in C57BL/6J mouse assessed as bacterial load in lungs at 0.3 mg/kg qd administered for 8 consecutive weeks starting from 6 weeks post infection measured 24 hrs post last dose (reference value: 6.4 +/- 0.3 log10CFU). It is filed as functional. In outline:
as §1

Data set [28] deals with Mycobacterium tuberculosis. As to the kind of experiment: Antimicrobial activity against Mycobacterium tuberculosis H37Rv infected in C57BL/6J mouse assessed as bacterial load in lungs at 1 mg/kg qd administered for 8 consecutive weeks starting from 6 weeks post infection measured 24 hrs post last dose (reference value: 6.4 +/- 0.3 log10CFU). It is filed as functional. In outline: as §1

Data set [29] deals with Mycobacterium tuberculosis. In words: Antimicrobial activity against Mycobacterium tuberculosis H37Rv infected in C57BL/6J mouse assessed as bacterial load in lungs at 3 mg/kg qd administered for 8 consecutive weeks starting from 6 weeks post infection measured 24 hrs post last dose (reference value: 6.4 +/- 0.3 log10CFU). The data set is classed as functional. In outline:
as §1

Data set [30] deals with Mycobacterium tuberculosis. In words: Antimicrobial activity against Mycobacterium tuberculosis H37Rv infected in C57BL/6J mouse assessed as bacterial load in lungs at 10 mg/kg qd administered for 8 consecutive weeks starting from 6 weeks post infection measured 24 hrs post last dose (reference value: 6.4 +/- 0.3 log10CFU). The data set is classed as functional. In outline:
as §1

The test system of data set [31] is Mycobacterium tuberculosis. In words: Antimicrobial activity against Mycobacterium tuberculosis H37Rv infected in C57BL/6J mouse assessed as bacterial load in lungs at 30 mg/kg qd administered for 8 consecutive weeks starting from 6 weeks post infection measured 24 hrs post last dose (reference value: 6.4 +/- 0.3 log10CFU). It is filed as functional. In outline:
as §1

Data set [32] can be described thus: Toxicity in mouse administered qd. The settings on record: in vivo.

For the molecule `CCOc1ccc(Br)c2c1B(O)O[C@@H]2CN`, in [1], the clearance worked out at 6.6 mL/min/kg. This molecule gave a half-life in [2] of 186 min. Also, the figures for the AUC(0-inf) in data set [3] and in data set [10] were 72300 ng·h/mL and 43400 ng·h/mL, respectively. For the same molecule, the AUC/dose in the data set on Mus musculus [4] came to 2.54 µg·h/mL/mg/kg; in the data set with Mus musculus [11] it was 1.45 µg·h/mL/mg/kg. In addition, the Cmax in [5] worked out at 11100 ng/mL. Further, the Tmax in data set [6] is 2 h; in data set [12] it was 30 min. Besides, the area under the curve AUC(0-t) at 24 h was 77900 ng·h/mL in data set [7] and 57600 ng·h/mL in data set [13]. Besides, the bioavailability in [8] and in [14] was 100% each time. In addition, the Vd in data set [9] was 3.2 L/kg. For the same molecule, the Activity result in the data set with Mus musculus [15] and with Mus musculus [16] was “Toxic” in each case.
With `Cl.NC[C@H]1OB(O)c2c(OCCO)ccc(Cl)c21`, in data set [17], the Vd was determined as 2.3 L/kg. Further, the half-life in data set [18] was 216 min. This molecule also displayed an AUC(0-inf) in data set [19] of 11100 ng·h/mL. In addition, the AUC/dose in the data set on Mus musculus [20] was determined as 2.03 µg·h/mL/mg/kg; with Mus musculus [24] it was 2.94 µg·h/mL. The clearance in data set [21] was found to be 8.5 mL/min/kg. Besides, in data set [22], the highest concentration (Cmax) is 17800 ng/mL. In addition, in data set [23], the time of peak concentration (Tmax) turned out to be 54 min. The same molecule returned a bioavailability in data set [25] of 100%. The Activity is on record as 6.4 log10CFU in data set [26]; 6 log10CFU in [27]; 4.7 log10CFU in [28]; 4.6 log10CFU in [29]; 4.3 log10CFU in data set [30]; 4.4 log10CFU in data set [31]. For the same molecule, in data set [32], the MTD is 100 mg/kg.
